Source: PubChem BioAssay
OXTR potentiator: human OXTR potentiation. P30559. CHO-OTR cells, Fluo-8 calcium fluorescence, potentiator mode; 0% = oxytocin EC15, 100% = EC100. activation, % at 3 µM. actives 0.061% (n = 320,000). AID 2445;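 active = activation above that plate's cutoff, the mean activation of tested compounds plus 3 SD, cut at about 6.6% in these data, passing the limit was not always enough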
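Material: human OTR in CHO cells. Compound: 3.0 µM, one dose. Timing: compound 6 min at room temperature before oxytocin, 100 s read. Evaluation: % activation of max/min ratio relative to oxytocin controls. Replication: single well per compound, singlicate. Signal: Fluo-8 calcium dye fluorescence.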
V1R ag counter: activates human V1a receptor in oxytocin agonist counter-screen. P37288. CHO-V1R cells, Fluo-8 calcium fluorescence, agonist mode; 0% DMSO, 100% 3 nM vasopressin. activation, % at 3 µM. actives 0.25% (n = 320,000);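 active = activation above the mean activation of all tested compounds plus 3 SD, per screening run, cut at about 20% in these data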;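 note: signal is peak over basal fluorescence ratio across a 100 second FLIPR read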
zfTRPN1 agonist: activates the zebrafish TRPN1 channel. HEK293 zebrafish TRPN1-YFP, Fluo-8 calcium fluorescence; 100% = response to 87 µM carbachol. activation, % at 3 µM. actives 0.18% (n = 220,000);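 active = activation above its plate's cutoff, the mean activation of test wells on that plate plus 3 SD, cut at about 19% in these data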
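Control set: carbachol 87 µM as high control, DMSO as low control; system: HEK293 stable line with zebrafish TRPN1-YFP; read-out: % activation versus carbachol response; detection: intracellular calcium fluorescence with Fluo-8; doses: single test compound dose, 3 µM nominal, 0.3% DMSO; schedule: dye 1 h 37 °C plus 30 min RT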
OXTR agonist: agonists of human oxytocin receptor | AID 2435 | activation, % at 3 µM | CHO-OTR cells, Fluo-8 calcium fluorescence; normalized: DMSO 0%, oxytocin 100% | actives 0.32% (n = 320,000) | P30559;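 active = activation above the mean of all tested compounds plus 3 SD, cutoff set per screening run, cut at about 20% in these data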;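 note: peak over basal fluorescence ratio from a 100 s FLIPR kinetic read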
TRPML3 agonist: human mucolipin-3 channel agonism | Q8TDD5 | HEK293 TRPML3-YFP, Fluo-8 calcium fluorescence; 100% = the carbachol control signal | activation, % at 3 µM | actives 0.29% (n = 220,000);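 active = activation above its plate's cutoff, the mean activation of the plate's test wells plus 3 SD, cut at about 12% in these data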
Target sequence (Q8TDD5 whole entry, looked up): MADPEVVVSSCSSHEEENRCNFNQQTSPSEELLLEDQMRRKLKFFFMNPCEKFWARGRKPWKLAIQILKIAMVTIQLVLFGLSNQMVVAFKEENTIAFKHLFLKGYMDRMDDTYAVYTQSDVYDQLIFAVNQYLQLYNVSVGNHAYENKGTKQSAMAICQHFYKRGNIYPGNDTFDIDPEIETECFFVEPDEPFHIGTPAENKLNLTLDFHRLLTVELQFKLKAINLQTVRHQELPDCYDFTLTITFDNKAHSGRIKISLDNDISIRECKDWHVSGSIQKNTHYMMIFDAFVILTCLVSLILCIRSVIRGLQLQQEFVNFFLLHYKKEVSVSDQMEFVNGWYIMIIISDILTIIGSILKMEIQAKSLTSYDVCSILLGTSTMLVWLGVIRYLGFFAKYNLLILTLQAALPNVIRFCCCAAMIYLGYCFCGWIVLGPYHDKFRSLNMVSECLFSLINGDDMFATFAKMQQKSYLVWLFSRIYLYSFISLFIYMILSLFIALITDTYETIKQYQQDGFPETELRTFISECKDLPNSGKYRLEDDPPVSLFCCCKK
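Test system: TRPML3-YFP stable HEK293 cells. Doses: single point at 3 µM. Incubation: dye loading 1 h 37 °C then 30 min ambient, 125 s read. Signal: Fluo-8 calcium dye fluorescence, ex 470-495, em 515-575 nm. Measure: percent activation from peak-to-basal fluorescence ratio, scaled between DMSO and carbachol.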
OXTR agonist cf: confirmation of human oxytocin receptor agonists; shares compounds with OXTR agonist; CHO-OTR cells, Fluo-8 calcium fluorescence, agonist; activation, % at 3 µM; actives 20% (n = 390);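 active = mean activation above about 20% derived from the earlier single-dose screen, limit read from the data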;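 note: peak over minimum fluorescence ratio per well during a 100 second FLIPR read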
V1R ag counter 3x: activates V1a receptor in oxytocin agonist counter-screen | actives 10% (n = 390) | AID 434991 | shares compounds with OXTR agonist | activation, % at 3 µM | CHO-V1R cells, Fluo-8 calcium fluorescence;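 active = mean activation over triplicate exceeds the hit threshold set in the earlier primary screen, cut at about 20% in these data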;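 note: peak over basal fluorescence ratio within a 100 second read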
Large screens that a line does not name were inactive (follow-up assays come after a bar, where shown). Hits are enriched below; roughly 0.55% of the tested compounds scored in any of these assays.

O=C(c1ccccc1)c1c[nH]c(C(=O)NNc2ccccc2)c1	none
Cc1ccccc1NC(=O)c1nnn(-c2ccc3c(c2)OCCO3)c1N	OXTR agonist 21 (no result: zfTRPN1 agonist, TRPML3 agonist) | OXTR agonist cf inactive | V1R ag counter 3x inactive
COc1ccc(C(=O)Nc2ccnn2C2CCN(C(=O)c3cc(C)on3)CC2)cc1	none (no result: zfTRPN1 agonist, TRPML3 agonist)
O=S(=O)(Nc1ccc(-c2ccc3nncn3n2)cc1)c1cccc(F)c1	none (no result: zfTRPN1 agonist, TRPML3 agonist)
O=C(Nc1ccc([N+](=O)[O-])cc1Cl)c1cc(Cl)ccc1O	OXTR agonist 21 (no result: zfTRPN1 agonist, TRPML3 agonist) | OXTR agonist cf inactive | V1R ag counter 3x inactive
COc1ccc(C2C(C(=O)c3cccs3)=C(O)C(=O)N2c2cccc(C)n2)cc1 (centres undefined)	none
CCOc1ccc(C(=O)OC(C)CN2CCN(C)CC2)cc1 (centres undefined)	none (no result: zfTRPN1 agonist, TRPML3 agonist)
Cc1nn(C)c(C)c1S(=O)(=O)NCCc1ccc(Cl)cc1	none (no result: zfTRPN1 agonist, TRPML3 agonist)
CCOc1ccc(/C=C2/SC(=S)N(C(C(=O)O)c3ccccc3)C2=O)cc1OCC (centres undefined)	none (no result: OXTR potentiator, V1R ag counter, OXTR agonist)
Cc1ccccc1S(=O)(=O)Nc1nc2ccccc2nc1N1CCOCC1	none
C=CCn1c(SCC(=O)C23CC4CC(CC(C4)C2)C3)nc(O)cc1=O	none
COc1ccc(CNC(=O)C2CC(=O)N(C3CCCC3)C2)cc1 (centres undefined)	none (no result: zfTRPN1 agonist, TRPML3 agonist)
COc1ccc(-n2c(O)c(/C=N/NS(=O)(=O)c3ccc(C)cc3)c3ccccc3c2=O)cc1OC	OXTR agonist 32 | OXTR agonist cf inactive | V1R ag counter 3x inactive
COc1ccc(/C=C2\CCc3ccccc3C2=O)cc1Cn1nc(C)cc1C	OXTR agonist 23 | OXTR agonist cf inactive | V1R ag counter 3x inactive
CC[n+]1c(/C=C/C=C/N(C(C)=O)c2ccccc2)sc2cc(OC)ccc21	OXTR agonist 29 | OXTR agonist cf 69 | V1R ag counter 3x 91
Clc1ccc2c(c1)C(N1CCNCC1)Cc1ccccc1S2 (centres undefined)	OXTR agonist 29 | OXTR agonist cf 21 | V1R ag counter 3x inactive
Cc1cc(N2CCCCC2)nc(NCc2ccccc2)n1	zfTRPN1 agonist 47, OXTR agonist 25 | OXTR agonist cf inactive | V1R ag counter 3x inactive
Cc1ccc(SCC(=O)OCC(=O)NCCc2ccccc2)cc1C	none (no result: zfTRPN1 agonist, TRPML3 agonist)
CCc1ccc(OCCNc2cc(N3CCNC(C)C3)ccc2[N+](=O)[O-])cc1 (centres undefined)	none (no result: zfTRPN1 agonist, TRPML3 agonist)
COc1ccc(CCNCC(O)Cn2c3ccccc3c3ccccc32)cc1OC (centres undefined)	OXTR agonist 23 | OXTR agonist cf 24 | V1R ag counter 3x inactive
Cc1ccccc1COC(=O)CCCC1=NS(=O)(=O)c2ccccc2N1	OXTR agonist 24 (no result: zfTRPN1 agonist, TRPML3 agonist) | OXTR agonist cf inactive | V1R ag counter 3x inactive
CC(C)(CNC(=O)c1ccccc1NS(C)(=O)=O)N1CCCCC1	none (no result: zfTRPN1 agonist, TRPML3 agonist)
COC(=O)C(NC(=O)c1ccccc1C)(Nc1ncc(S(=O)(=O)c2ccc([N+](=O)[O-])cc2)s1)C(F)(F)F (centres undefined)	OXTR agonist 26 | OXTR agonist cf inactive | V1R ag counter 3x inactive
O=C(NCC1CCN(Cc2cccc(Cl)c2)CC1)Nc1ccc(Cl)cc1	OXTR agonist 23 (no result: zfTRPN1 agonist, TRPML3 agonist) | OXTR agonist cf inactive | V1R ag counter 3x inactive
O=C(N/N=C/c1sc2ccccc2c1O)c1ccccc1	OXTR agonist 21 | OXTR agonist cf 30 | V1R ag counter 3x 48
Cc1cccc(C(=O)NC(=S)NNC(=O)Cc2ccccc2)c1	OXTR agonist 25 | OXTR agonist cf 45 | V1R ag counter 3x 58
COc1ccc(S(=O)(=O)Nc2ccc(N3CCOCC3)cc2)cc1	none (no result: zfTRPN1 agonist, TRPML3 agonist)
Oc1ccc(C[C@@H]2CNCCN2CCC23CC4CC(CC(C4)C2)C3)cc1	OXTR agonist 20 (no result: zfTRPN1 agonist, TRPML3 agonist) | OXTR agonist cf inactive | V1R ag counter 3x inactive
CCCCNC(=O)CCCn1c(=S)[nH]c2cc3c(cc2c1=O)OCO3	OXTR agonist 22 | OXTR agonist cf inactive | V1R ag counter 3x inactive
